Reference: ChEMBL document CHEMBL1142384, “Gamma-carboline derivatives with anti-bovine viral diarrhea virus (BVDV) activity” (Bioorg Med Chem, 2008)

Tests used:
[1] = tested on: Bovine viral diarrhea virus 1; assay: Antiviral activity against BVDV infected in MDBK cells assessed as reduction in viral induced cell destruction by MTT assay; assay type: functional, organism-based; conditions: Bovine viral diarrhea virus isolates and strains
In short: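 BVDV (Nose strain) infected MDBK cells (1 × 10^4 cells/well) at multiplicity of infection 0.01. Cells incubated at 37 °C with various compound concentrations for 3 days. Viability of infected cells read by MTT.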

[2] = Cytotoxicity against mock-infected MDBK cells by LDH method; assay type: cell-based, Bos taurus; conditions: cattle
In short: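 Mock-infected MDBK cells (1 × 10^4 cells/well) incubated at 37 °C with various compound concentrations for 3 days. Viability measured by the LDH method.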

[3] = Selectivity index, ratio of CC50 for MDBK cells to EC50 for BVDV infected in MDBK cells; assay type: functional
In short: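 MDBK cells (1 × 10^4/well) were infected with BVDV Nose strain at MOI 0.01, or mock-infected, and held at 37 °C with various compound concentrations for 3 days. EC50 was taken from the reduction of virus-induced cell destruction, measured as MTT viability of infected cells. CC50 was taken from the reduction of viable cell number, measured by LDH in mock-infected cells. SI = CC50/EC50.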

HL-60 = assay: Growth inhibition of human HL60 cells; assay type: functional, cell-based

Cc1nccc2[nH]c3ccccc3c12
EC50 [1]: 0.58 µM
CC50 [2]: 9.7 µM
Ratio CC50/EC50 [3]: 16.7
IC50 (HL-60): 15.3 µM

Cc1ccc2[nH]c3ccncc3c2c1
EC50 [1]: 3 µM
CC50 [2]: 12 µM
Ratio CC50/EC50 [3]: 4

c1ccc2c(c1)[nH]c1ccncc12
EC50 [1]: 2 µM
CC50 [2]: 40 µM
IC50 (HL-60): 11.4 µM

Cc1cccc2c1[nH]c1ccncc12
EC50 [1]: 1.7 µM
CC50 [2]: 24 µM
Ratio CC50/EC50 [3]: 14.1

Cc1ccc2c(c1)[nH]c1ccncc12
EC50 [1]: 1.1 µM
CC50 [2]: 24 µM
Ratio CC50/EC50 [3]: 21.8

c1ccc2c(c1)oc1ccccc12 [DIBENZOFURAN]
EC50 [1]: 58 µM
CC50 [2]: > 100 µM

CCCCCCn1c2ccccc2c2cnccc21
EC50 [1]: > 7.4 µM
CC50 [2]: 7.4 µM

c1ccc(Cn2c3ccccc3c3cnccc32)cc1
EC50 [1]: 8.7 µM
CC50 [2]: 11 µM

Cc1cc2[nH]c3ccccc3c2cn1
EC50 [1]: 2.2 µM
CC50 [2]: 70 µM
Ratio CC50/EC50 [3]: 31.8

Cc1cccc2[nH]c3ccncc3c12
EC50 [1]: 1.2 µM
CC50 [2]: 16 µM
Ratio CC50/EC50 [3]: 13.3

Cc1cncc2c1[nH]c1ccccc12
EC50 [1]: 0.55 µM
CC50 [2]: 21 µM
Ratio CC50/EC50 [3]: 38.2

CCCCn1c2ccccc2c2cnccc21
EC50 [1]: 9.2 µM
CC50 [2]: 14 µM

c1ccc2c(c1)[nH]c1ncccc12
EC50 [1]: 93 µM
CC50 [2]: > 100 µM

CCN(CC)CCn1c2ccccc2c2cnccc21
EC50 [1]: 8.9 µM
CC50 [2]: 10 µM

CCn1c2ccccc2c2cnccc21
EC50 [1]: 2 µM
CC50 [2]: 29 µM

c1ccc2c(c1)Cc1ccccc1-2 [FLUORENE]
EC50 [1]: 71 µM
CC50 [2]: > 100 µM

CCCn1c2ccccc2c2cnccc21
EC50 [1]: 8.2 µM
CC50 [2]: 26 µM

c1ccc2c(c1)[nH]c1cccnc12
EC50 [1]: > 100 µM
CC50 [2]: > 100 µM

CC(C)n1c2ccccc2c2cnccc21
EC50 [1]: 11 µM
CC50 [2]: 30 µM

Cn1ccc2nc3ccccc3c-2c1
EC50 [1]: 4.3 µM
CC50 [2]: 65 µM
Ratio CC50/EC50 [3]: 15.1

Cn1c2ccccc2c2cnccc21
EC50 [1]: 0.26 µM
CC50 [2]: 29 µM
Ratio CC50/EC50 [3]: 111.5

c1ccc2c(c1)[nH]c1cnccc12 [NORHARMANE]
EC50 [1]: 8.8 µM
CC50 [2]: 78 µM

c1ccc2c(c1)[nH]c1ccccc12 [CARBAZOLE]
EC50 [1]: 64 µM
CC50 [2]: > 100 µM
